The target in experiment [1] is Glutamate receptor ionotropic, kainate. The experiment in a line: The compound was evaluated […] for the competitive binding against [3H]kainate for rat cortical and hippocampal membrane glutamate binding site.
Another experiment deals with Glutamate NMDA receptor. The experiment in a line: Ability to compete with [3H]glycine for strychnine-insensitive binding sites on rat cortical and hippocampal membrane. The format is tissue-based, Hippocampus. The gist of the method: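 Rat cortical plus hippocampal membranes, competing against [³H]glycine at strychnine-insensitive sites. Values are the mean of ≥2 experiments, with SE within 10-30% of the mean.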

The target of experiment [2] is Glutamate receptor ionotropic, AMPA (Rattus norvegicus, UniProt P19490+P19491+P19492+P19493). The experiment in a line: The compound was evaluated […] for the competitive binding against […] for rat cortical and hippocampal membrane glutamate binding site.
The nature of experiment [3]: Ability to compete with […] for rat cortical and hippocampal membrane glutamate binding site. The format is tissue-based, Hippocampus. The gist of the method:
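Competition binding against [³H]CPP at the glutamate site, using rat cortical and hippocampal membranes. Values are means of two or more experiments, with standard errors ±10-30% of the mean.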

Experiment [4] addresses Glutamate NMDA receptor (Rattus norvegicus) (UniProt P35439+Q00959+Q00960+Q00961+Q62645+Q8VHN2+Q9R1M7). The experiment in a line: Ratio of the inhibitory activity against […] for rat cortical and hippocampal membrane glutamate binding site to [3H]glycine for rat cortical and hippocampal membrane binding site. It counts as tissue-based. The note with it: Hippocampus.

Experiment [5] has as its system Mus musculus. The experiment in a line: The compound was evaluated in vivo for the anticonvulsant activity in quinolinic acid seizure model (intraperitoneal), for 2 hr drug pretreatment time. The conditions noted are these: ip. The format is functional. The gist of the method:
(§1)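 Mice got test compound in distilled water with a few drops of Tween (1 mL/kg) at set times before icv quinolinic acid (7.7 μg in 5 μL saline). Clonic-tonic seizures were watched for 15 min, and non-convulsing mice counted as protected.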

Experiment [6] deals with Mus musculus. The experiment in a line: The compound was evaluated in vivo for the anticonvulsant activity in quinolinic acid + probenecid seizure model (intravenous), for 5 min drug pretreatment time. It counts as functional. The gist of the method:
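Quinolinic acid seizure in mice: probenecid 200 mg/kg ip given 30 min before the test compound. Test compound in distilled water with Tween (1 mL/kg), then icv quinolinic acid (7.7 μg in 5 μL saline). Mice were watched 15 min for clonic-tonic seizures.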

Experiment [7] has as its system Mus musculus. The experiment in a line: The compound was evaluated in vivo for the anticonvulsant activity in quinolinic acid seizure model (intravenous), for 5 min drug pretreatment time. It counts as functional. Put shortly: as §1
Experiment [8] has as its system Mus musculus. The experiment in a line: The compound was evaluated in vivo for the anticonvulsant activity in quinolinic acid seizure model (intracerebroventricular), for 5 min drug pretreatment time. The format is functional. The conditions noted are these: central. Put shortly: as §1
Experiment [9] deals with Mus musculus. The experiment in a line: The compound was evaluated in vivo for the anticonvulsant activity in audiogenic seizure model (intraperitoneal), for 2 hr drug pretreatment time. It counts as functional. The conditions noted are these: ip. The gist of the method: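 Male DBA/2J audiogenic-susceptible mice (groups of 6-8) got test compound in methylcellulose, with saline controls by the same route. A 110 dB (12 KHz) sound was given for 30 s. Absence of tonic hindlimb extension counted as protection. ED50 was reported.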

Experiment [10] in a line: The compound was evaluated for the ability to compete with […] for rat cortical and hippocampal membrane glutamate binding site. The format is tissue-based, Hippocampus. Put shortly:
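Competition binding against [³H]CPP at the glutamate site, using rat cortical and hippocampal membranes. […] Values are means of two or more experiments, with standard errors ±10-30% of the mean.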

Experiment [11] addresses Glutamate receptor ionotropic, NMDA 1 (Rattus norvegicus, UniProt P35439). The experiment in a line: The compound was evaluated for the ability to compete with [3H]glycine for strychnine-insensitive binding sites on rat cortical and hippocampal membrane. The format is tissue-based, Hippocampus. Put shortly:
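Rat cortical plus hippocampal membranes, competing against [³H]glycine at strychnine-insensitive sites. […] Values are the mean of ≥2 experiments, with SE within 10-30% of the mean.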

Regarding `O=C(O)CSc1c(C(=O)O)[nH]c2cc(Cl)cc(Cl)c12`, the IC50 (as a rule, the concentration that gives 50% inhibition) in experiment [1] was more than 100 µM; at Glutamate NMDA receptor, 0.1 µM; in [2], more than 100 µM.

For `O=C(O)CCc1c(C(=O)O)[nH]c2ccc(Cl)cc12`, the IC50 in experiment [3] amounted to 25 µM; at Glutamate NMDA receptor, 23 µM. In addition, the Ratio in experiment [4] is 2.

For `O=C(O)CSc1c(C(=O)O)[nH]c2ccccc12`, the IC50 in experiment [3] was found to be 16 µM; on Glutamate NMDA receptor, 12 µM. The Ratio in experiment [4] is 1.6.

`COc1ccc2c(CCC(=O)O)c(C(=O)O)[nH]c2c1`: the IC50 in experiment [3] was 141 µM; at Glutamate NMDA receptor, 13 µM. In experiment [4], the Ratio worked out at 11.

In the case of `O=C(O)CCc1c(C(=O)O)[nH]c2cc(Cl)ccc12`, the IC50 in [3] is 283 µM; at Glutamate NMDA receptor it was 2 µM. In addition, in experiment [4], the Ratio is 140.

Compound `CS(=O)(=O)Nc1ccc2c(CCC(=O)O)c(C(=O)O)[nH]c2c1` displayed a concentration for half-maximal inhibition (IC50) on Glutamate NMDA receptor of more than 100 µM.

In experiment [3], `O=C(O)CCc1c(C(=O)O)[nH]c2cccc(Cl)c12` displayed an IC50 of 60 µM. Moreover, the Ratio in experiment [4] was determined as 10.

For the compound `Cn1c(C(=O)O)c(CCC(=O)O)c2c(Cl)cc(Cl)cc21`, the IC50 is more than 100 µM in experiment [3] and 45 µM at Glutamate NMDA receptor. Also, in experiment [4], the Ratio was more than 2.

As to `O=C(O)CCc1c(C(=O)O)[nH]c2ccccc12`, the IC50 in experiment [3] was found to be 34 µM; on Glutamate NMDA receptor, 27 µM. The Ratio in experiment [4] turned out to be 1.

On to `O=C(O)CCc1c(C(=O)O)[nH]c2cc(Cl)cc(Cl)c12`, for which the IC50 was 358 µM in [3], 418 µM in [1], 0.17 µM on Glutamate NMDA receptor and 273 µM in [2]. Moreover, the Ratio in [4] was found to be 2100 CPP/GLY. Further, the ED50 is 256 mg/kg in the experiment with Mus musculus [5]; 50 mg/kg in the experiment on Mus musculus [6]; more than 50 mg/kg in the experiment on Mus musculus [7]; 1.5 µg in the experiment on Mus musculus [8]; 100 mg/kg with Mus musculus [9].

Compound `O=C(O)CCc1c(C(=O)O)[nH]c2cc(C(F)(F)F)ccc12` displayed an IC50 on Glutamate NMDA receptor of 8 µM.

On Glutamate NMDA receptor, `O=C(O)CCc1c(C(=O)O)[nH]c2cc(Oc3ccccc3)ccc12` registered an IC50 of more than 1000 µM.

`O=C(O)CCc1c(C(=O)O)[nH]c2cc([N+](=O)[O-])ccc12` displayed an IC50 on Glutamate NMDA receptor of 2.5 µM.

`O=C(O)CCc1c(C(=O)O)[nH]c2cc(F)ccc12`: the IC50 at Glutamate NMDA receptor stood at 5 µM.

Compound `O=C(O)CCc1c(C(=O)O)[nH]c2ccc3ccccc3c12` yielded an IC50 at Glutamate NMDA receptor of more than 100 µM.

For `O=C(O)CCc1c(C(=O)O)[nH]c2c(Cl)cccc12`, the IC50 in experiment [3] was more than 1000 µM; on Glutamate NMDA receptor it was more than 100 µM. Moreover, the Ratio in [4] was more than 1.

On Glutamate NMDA receptor, `O=C(O)CCc1c(C(=O)O)[nH]c2cc(F)cc(F)c12` gave an IC50 of 4 µM.

The compound `O=C(O)c1cc(=O)c2ccccc2[nH]1` [TRANSTORINE] displayed a concentration for half-maximal inhibition (IC50) in [3] of 71 µM.

Consider `O=C(O)c1cc2ccccc2[nH]1` [INDOLE-2-CARBOXYLIC ACID], for which the IC50 in experiment [3] came to 4200 µM. In addition, in [4], the Ratio stood at 40.

Regarding `O=C(O)CCc1c(C(=O)O)[nH]c2cccc(F)c12`, the IC50 is 51 µM in experiment [3] and 17 µM at Glutamate NMDA receptor. Besides, in experiment [4], the Ratio came out at 3.

Take `O=C(O)CCc1c(C(=O)O)[nH]c2c1ccc1ccccc12`: on Glutamate NMDA receptor, the IC50 is more than 100 µM.

For the compound `O=C(O)COc1cc(C(=O)O)nc2ccccc12`, the IC50 in experiment [3] was 710 µM; at Glutamate NMDA receptor, 25 µM. Besides, the Ratio in experiment [4] was 28.

On to `O=C(O)CCc1c(C(=O)O)[nH]c2cccc([N+](=O)[O-])c12`, for which the IC50 on Glutamate NMDA receptor amounted to 75 µM.

Compound `O=C(O)CCc1c(C(=O)O)[nH]c2cccc(C(F)(F)F)c12` displayed an IC50 at Glutamate NMDA receptor of 13 µM.

On to `O=C(O)CCc1cc(C(=O)O)nc2ccccc12`, for which the IC50 (in experiment [3]; on Glutamate NMDA receptor) was more than 100 µM throughout.

Regarding `COc1cc(C(=O)O)nc2ccccc12`, the IC50 in experiment [10] and in experiment [11] was more than 100 µM each time.

As for `O=C(O)c1cc(O)c2c(Cl)cc(Cl)cc2n1`, the figures for the IC50 (in [3]; at Glutamate NMDA receptor) were 12 µM and 0.143 µM, respectively. Moreover, in experiment [4], the Ratio amounted to 80.

In turn, `COc1cc(OC)c2c(CCC(=O)O)c(C(=O)O)[nH]c2c1` yielded an IC50 at Glutamate NMDA receptor of more than 100 µM.

Consider `O=C(O)c1cc2c(Cl)cc(Cl)cc2[nH]1`, for which the IC50 in [3] is more than 1000 µM. The Ratio in experiment [4] was more than 150.
